Source: PubChem (Sanford-Burnham Center for Chemical Genomics)
Most compounds without a hit are left out; they make up all but 1.6% or so of the library.
PPC-1+TRAIL kill: PPC-1 cancer cell killing with TRAIL present. PPC-1 cells + TRAIL, ATPLite viability luminescence. cell killing (% activity), % at 4 µM or 5 µM. 220,000 tested, 0.41% active;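 active = cell killing above 50% in the first pass at 4 µM, then a duplicate retest at 5 µM averaging 50% or more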;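 note: plate controls were cells with TRAIL plus DMSO for no effect and medium-only wells lacking cells for full effect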
C8 TRAIL sens: sensitizes caspase-8 expressing cells to TRAIL. inhibition (viability loss, TRAIL sensitization), % at 10 µM. AID 624354. 360,000 tested, 1% active. NB7+C8 cells + TRAIL, ATPlite viability luminescence;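 active = compounds causing at least 50% loss of cell viability in the single-dose screen, relative to plate controls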
FLuc act counter: firefly luciferase counter-screen for stimulation assays; ATPlite luciferase biochemical, luminescence, 10 min; 0 = ATP-free wells, 1 = DMSO control; P08659; activation factor at 10 µM; 200,000 tested, under 10 active;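 active = luciferase activation factor, scaled between plate controls, of at least 2 with compound at 10 µM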
Target sequence (P08659 whole entry, looked up): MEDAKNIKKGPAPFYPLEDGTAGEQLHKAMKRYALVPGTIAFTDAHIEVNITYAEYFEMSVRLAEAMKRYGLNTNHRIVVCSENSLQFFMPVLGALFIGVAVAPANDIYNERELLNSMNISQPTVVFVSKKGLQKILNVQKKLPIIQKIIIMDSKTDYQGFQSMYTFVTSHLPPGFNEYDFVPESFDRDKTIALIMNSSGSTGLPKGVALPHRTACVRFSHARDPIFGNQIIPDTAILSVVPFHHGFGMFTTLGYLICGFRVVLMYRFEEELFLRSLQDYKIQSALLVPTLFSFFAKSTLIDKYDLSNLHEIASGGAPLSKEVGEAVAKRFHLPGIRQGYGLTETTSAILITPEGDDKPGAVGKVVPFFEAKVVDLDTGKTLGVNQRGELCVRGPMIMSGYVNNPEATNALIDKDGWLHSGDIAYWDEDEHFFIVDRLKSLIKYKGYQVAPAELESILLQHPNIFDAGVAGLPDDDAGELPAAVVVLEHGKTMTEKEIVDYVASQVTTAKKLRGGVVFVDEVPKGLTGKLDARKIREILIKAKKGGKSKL
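Assay system – cell-free luciferase reagent · Medium – PBS-based ATP solution · Dosing – test compounds dosed from 2 mM stocks in 100% DMSO · Timing – 10 min, room temperature · Technique – light output (luminescence) · Measure – luminescence gain marking luciferase activators · Controls – No-ATP low control, compound-free enzyme-plus-ATP high control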
FLuc inh counter: counter-screen for luciferase assay inhibitors: firefly luciferase inhibition; inhibition, % at 10 µM; P08659; AID 1006; ATPLite firefly luciferase biochemical luminescence, 10 min; 200,000 tested, 1.5% active;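 active = inhibition above about 50% when tested at 10 µM, limit read from the data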
PPC-1 tox: PPC-1 cell cytotoxicity; 1,200 tested, 50% active; AID 1447; cytotoxicity, % at 5 µM; shares compounds with PPC-1+TRAIL kill; PPC-1 viability, ATPlite luminescence, overnight;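 active = reconfirmed compounds whose average cytotoxicity reaches 50% or more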;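 note: 0% = DMSO-treated cells and 100% = wells holding medium but no cells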
* = called active by the depositor; x = no result given.

SMILES	PPC-1+TRAIL kill	C8 TRAIL sens	FLuc act counter	FLuc inh counter	PPC-1 tox
CCOc1cc(/C=N/Nc2cc(C)nc(-n3nc(C)cc3C)n2)ccc1O	58*	15	x	x	54*
Nc1[nH]n(-c2ccccc2)c(=O)c1N=Nc1ccc2c(c1)OCCO2	45	55*	0.2	76*	42
Cc1ccc(C(=O)C2CC2)cc1C	x	-1	x	x	x
O=C(Nc1ccc(N2CCN(Cc3ccccc3F)CC2)cc1)c1ccccc1[N+](=O)[O-]	19	-9	1.1	-9	x
O=C(N/N=C/c1ccc([N+](=O)[O-])cc1)c1[nH]ncc1Br	27	49	0.4	60*	26
NC(=O)c1ccc(NC(=O)COC(=O)c2ccc(Br)c(S(=O)(=O)N3CCOCC3)c2)cc1	x	-3	x	x	x
Cc1cc(C)cc(NC(=O)CN2CCN(CCN=CC3=C(O)CC(c4ccc(Cl)cc4)CC3=O)CC2)c1 (configuration not stated)	0	-5	1	-1	x
CC(C)C[C@H]1CN(CCCC[C@H]2CNC(=O)C(=O)N2CCc2ccccc2)C(=O)C(=O)N1CC1CCCCC1	x	-15	x	x	x
COC(=O)c1ccc(OCC(=O)c2ccc(O)cc2O)cc1	37	35	0.3	65*	36
CC(C)c1ccc(NC(=O)Nc2nc(C(C)N)cs2)cc1 (configuration not stated)	x	1	x	x	x
COc1ccc(-c2cc3nc(C)n(N)c(=O)c3s2)cc1	89*	86*	x	x	90*
Cc1ccc2nc(-c3ccc(NC(=O)C4CCCO4)cc3)[nH]c2c1 (configuration not stated)	65*	57*	0.2	82*	64*
CC(C)(C)c1ccc(CC(=O)N2CCC2(C)C(=O)NCCC#N)cc1 (configuration not stated)	x	10	x	x	x
NS(=O)(=O)c1cccc(NC(=O)c2cc(=O)c3ccccc3o2)c1	x	8	x	x	x
COc1cc(SC)ccc1C(=O)Nc1ccc(Br)cn1	88*	86*	x	x	88*
COc1ccccc1C/C(N)=N/OC(=O)c1ccc2c(c1)OCO2	16	2	1	4	x
Cc1cccnc1Nc1nc(-c2ccccc2)cs1	x	11	x	x	x
CCOC(=O)N1CCC(n2c(=S)[nH]c3ccccc3c2=O)CC1	-5	-3	1.1	-8	-18
CCc1ccccc1N(CC(=O)O)S(C)(=O)=O	-14	29	1	-1	-15
CCCOc1ccc(CNC(=S)Nc2ccccc2)cc1Cl	x	-23	x	x	x
CC1C(=O)NN=C1C(=O)N/N=C\C(Br)=C\c1ccccc1 (configuration not stated)	78*	74*	0	95*	79*
COc1cc(SC)ccc1C(=O)Nc1ccc2c(c1)OCO2	42	38	0.3	72*	40
O=C(Nc1nc2cc3c(cc2s1)OCCO3)c1ccncc1	38	39	0.2	76*	44
CCn1c(-c2ccco2)nc2ccccc21	19	9	0.8	23	19
Cc1cc(C(=O)CN2C(=O)c3ccccc3S2(=O)=O)c(C)n1CC1CCCO1 (configuration not stated)	86*	83*	0.6	42	85*
SMILES	PPC-1+TRAIL kill	C8 TRAIL sens	FLuc act counter	FLuc inh counter	PPC-1 tox
COc1cc(C=C2C(=O)c3ccccc3C2=O)ccc1O	19	-2	x	x	x
Cc1csc(NC(=O)c2cn3ccccc3n2)n1	80*	85*	0.1	94*	78*
COc1cc(NC(=O)COC(=O)Cc2ccsc2)cc(OC)c1	x	-6	x	x	x
Cc1ccc2nc(Nc3ccc(C)c(C)c3)c3nncn3c2c1	x	-28	x	x	x
CN(C)C(CNC(=O)C1CC(=O)N(c2cccc(C(F)(F)F)c2)C1)c1ccccc1 (configuration not stated)	x	2	x	x	x
O=C(O)c1ncc(-c2ccccc2)cn1	0	-2	1	-4	x
Cc1cccc2nc(=S)n(C(=O)c3ccco3)n12	43	54*	0.2	85*	49
CCOc1ccc(NC(=S)NC(=O)c2ccco2)cc1	26	-1	x	x	x
COc1cccc(NC(=O)Nc2ccc3c(c2)nc(C)n3C)c1	75*	82*	0.1	92*	72*
COc1cccc2c1C(=O)O/C2=C/c1ccc2c(c1)OCO2	38	63*	0.2	85*	41
COc1ccccc1CNC(=O)COC(=O)c1cc2ccccc2o1	x	0	x	x	x
O=[N+]([O-])c1cc(/C=N/NC(=S)Nc2ccccc2Cl)ccc1Cl	37	0	1.1	-7	28
CCCCCc1ccc(OCCCC[n+]2cccc(C)c2)c(CCCCC)c1	21	21	1.1	-6	27
CC1=CC(=O)C2(C)C(C)=C(C)C12C (configuration not stated)	x	-1	x	x	x
Cc1ccc(-n2c(-c3ccccc3)c[n+]3c2CCc2ccccc2-3)c(C)c1	25	37	1.1	-9	23
